Data on 50 compounds can be found in ChEMBL document CHEMBL1145544, “Probing distal regions of the A2B adenosine receptor by quantitative structure-activity relationship modeling of known and novel agonists” (J Med Chem, 2008).

SMILES strings stand for the structures.

For the test, the target named is T1, Adenosine receptor A2b (Homo sapiens) (UniProt P29275).
T1 sequence (whole entry): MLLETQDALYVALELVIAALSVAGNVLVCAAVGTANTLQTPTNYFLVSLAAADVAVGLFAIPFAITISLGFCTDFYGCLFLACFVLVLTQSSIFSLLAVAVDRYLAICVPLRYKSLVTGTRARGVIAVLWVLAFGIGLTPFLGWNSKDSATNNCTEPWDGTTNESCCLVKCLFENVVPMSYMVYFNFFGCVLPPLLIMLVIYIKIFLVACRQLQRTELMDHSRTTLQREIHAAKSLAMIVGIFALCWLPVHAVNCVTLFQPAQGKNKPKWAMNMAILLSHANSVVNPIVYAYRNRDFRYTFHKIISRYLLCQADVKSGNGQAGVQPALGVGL
Kind of test: Agonist activity human adenosine A2B receptor expressed in CHO cells assessed as stimulation of adenylate cyclase relative to NECA. Format: functional, cell-based. Put shortly:
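Stably transfected CHO cells; cAMP accumulation by enzyme immunoassay kit. Relative potency computed as pEC50(compound) minus pEC50(NECA) determined in the same publication.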
In the case of `CCNC(=O)[C@H]1O[C@@H](n2cnc3c(NNC(=O)c4ccc(C)s4)ncnc32)[C@H](O)[C@@H]1O`, the Activity is -0.232. For the compound `CC(C)(C)OC(=O)C1CCCN1C[C@@H](O)[C@H](Cc1ccccc1)NC(=O)[C@H](CC(N)=O)NC(=O)OCc1ccccc1` (stereo not given in full), the Activity is -0.405. Turning to `CCNC(=O)[C@H]1O[C@@H](n2cnc3c(NNC(=O)c4ccc[nH]4)nc(Cl)nc32)[C@H](O)[C@@H]1O`, the Activity was -0.351.

Regarding `CCNC(=O)[C@H]1O[C@@H](n2cnc3c(Nc4ccc(OCC(=O)Nc5ccc(N6CCOCC6)cc5)cc4)ncnc32)[C@H](O)[C@@H]1O`, the Activity worked out at 0.287.

Turning to `CCNC(=O)[C@H]1O[C@@H](n2cnc3c(N)nc(C#C[C@H](O)c4ccccc4)nc32)[C@H](O)[C@@H]1O`, the Activity worked out at 0. In the case of `CC(C)Nc1nc(C#C[C@H](O)c2ccccc2)nc2c1ncn2[C@@H]1O[C@H](CO)[C@@H](O)[C@H]1O`, the Activity is -0.569. Regarding `CNc1nc(C#C[C@@H](O)c2ccccc2)nc2c1ncn2[C@@H]1O[C@H](CO)[C@@H](O)[C@H]1O`, the Activity is -0.035. To `CCNC(=O)[C@H]1O[C@@H](n2cnc3c(Nc4ccc(OCC(=O)NCc5ccccc5)cc4)nc(Cl)nc32)[C@H](O)[C@@H]1O` belongs -0.053; to `Nc1nc(OCCc2c[nH]c3ccc(I)cc23)nc2c1ncn2[C@@H]1O[C@H](CO)[C@@H](O)[C@H]1O`, -1.13.

On to `Nc1nc(OCCc2c[nH]c3cc(Br)ccc23)nc2c1ncn2[C@@H]1O[C@H](CO)[C@@H](O)[C@H]1O`, for which the Activity amounted to 0.0389. Under `CCNC(=O)[C@H]1O[C@@H](n2cnc3c(NNC(=O)c4sccc4C)nc(Cl)nc32)[C@H](O)[C@@H]1O` stands -0.327; under `CCNC(=O)[C@H]1O[C@@H](n2cnc3c(N)nc(C#C[C@@H](O)c4ccccc4)nc32)[C@H](O)[C@@H]1O`, 1.04; under `Nc1nc(OCCc2ccccc2)nc2c1ncn2[C@@H]1O[C@H](CO)[C@@H](O)[C@H]1O`, -1.4. Under `O=S(=O)(O)c1ccc(Nc2ncnc3c2ncn3[C@@H]2O[C@H](CO)[C@@H](O)[C@H]2O)cc1` stands -1.23; under `CCNC(=O)[C@H]1O[C@@H](n2cnc3c(Nc4ccc(OCC(=O)NC5CCCCC5)cc4)nc(Cl)nc32)[C@H](O)[C@@H]1O`, -0.29; under `CC(C)Nc1nc(C#C[C@@H](O)c2ccccc2)nc2c1ncn2[C@@H]1O[C@H](CO)[C@@H](O)[C@H]1O`, 0.398.

In the case of `Nc1nc(C#C[C@H](O)c2ccccc2)nc2c1ncn2[C@@H]1O[C@H](CO)[C@@H](O)[C@H]1O`, the Activity is -0.412. Under `Nc1nc(OCCc2c[nH]c3ccc(Cl)cc23)nc2c1ncn2[C@@H]1O[C@H](CO)[C@@H](O)[C@H]1O` stands -1.19; under `Nc1nc(OCCc2c[nH]c3ccccc23)nc2c1ncn2[C@@H]1O[C@H](CO)[C@@H](O)[C@H]1O`, -0.33.

With `CCNC(=O)[C@H]1O[C@@H](n2cnc3c(NC)ncnc32)[C@H](O)[C@@H]1O`, the Activity is -0.787. Under `CCNC(=O)[C@H]1O[C@@H](n2cnc3c(Nc4ccc(OCC(=O)Nc5ccc6c(c5)OCO6)cc4)ncnc32)[C@H](O)[C@@H]1O` stands 0.64; under `CCNC(=O)[C@H]1O[C@@H](n2cnc3c(Nc4ccc(OCC(=O)NCc5ccc(OC)cc5)cc4)ncnc32)[C@H](O)[C@@H]1O`, -0.19; under `CCNC(=O)[C@H]1O[C@@H](n2cnc3c(NNC(=O)c4ccsc4)nc(Cl)nc32)[C@H](O)[C@@H]1O`, -0.449.

Take `Nc1nc(OCCc2c[nH]c3ccc(F)cc23)nc2c1ncn2[C@@H]1O[C@H](CO)[C@@H](O)[C@H]1O`: the Activity was -0.739. Take `Nc1nc(OCCc2cc[nH]c2)nc2c1ncn2[C@@H]1O[C@H](CO)[C@@H](O)[C@H]1O`: the Activity was -1.27. For `CCCCC#Cc1nc(NC(C)C)c2ncn([C@@H]3O[C@H](CO)[C@@H](O)[C@H]3O)c2n1`, the Activity was -1.62.

`CCNC(=O)[C@H]1O[C@@H](n2cnc3c(Nc4ccc(OCC(=O)Nc5ccccc5)cc4)ncnc32)[C@H](O)[C@@H]1O`: the Activity is 1.33. To `Nc1ncnc2c1ncn2[C@@H]1O[C@H](C(=O)NC2CC2)[C@@H](O)[C@H]1O` belongs -0.233; to `CCNC(=O)[C@H]1O[C@@H](n2cnc3c(Nc4ccc(OCC(=O)Nc5ccc(I)cc5C(F)(F)F)cc4)ncnc32)[C@H](O)[C@@H]1O`, 0.161. As to `CCNC(=O)[C@H]1O[C@@H](n2cnc3c(N)ncnc32)[C@H](O)[C@@H]1O`, the Activity was determined as 0. Take `CCNC(=O)[C@H]1O[C@@H](n2cnc3c(Nc4ccc(OCC(=O)NCc5ccccc5)cc4)ncnc32)[C@H](O)[C@@H]1O`: the Activity was determined as 0.014. Under `CCNC(=O)[C@H]1O[C@@H](n2cnc3c(NNC(=O)c4ccco4)ncnc32)[C@H](O)[C@@H]1O` stands 0.29; under `Nc1nc(C#C[C@@H](O)c2ccccc2)nc2c1ncn2[C@@H]1O[C@H](CO)[C@@H](O)[C@H]1O`, 0.416. Under `CNc1nc(C#C[C@H](O)c2ccccc2)nc2c1ncn2[C@@H]1O[C@H](CO)[C@@H](O)[C@H]1O` stands -1.62; under `CCNC(=O)[C@H]1O[C@@H](n2cnc3c(NNC(=O)c4ccc(C)[nH]4)nc(Cl)nc32)[C@H](O)[C@@H]1O`, -0.039; under `Nc1nc(OCCc2c[nH]c3ccc(Br)cc23)nc2c1ncn2[C@@H]1O[C@H](CO)[C@@H](O)[C@H]1O`, -0.416. To `CCNC[C@H]1O[C@@H](n2cnc3c(NC(=N)N)ncnc32)[C@H](O)[C@@H]1O` belongs 0.41. As for `COc1ccc2[nH]cc(CCOc3nc(N)c4ncn([C@@H]5O[C@H](CO)[C@@H](O)[C@H]5O)c4n3)c2c1`, the Activity is -0.951. To `CCCCC#Cc1nc(NC)c2ncn([C@@H]3O[C@H](CO)[C@@H](O)[C@H]3O)c2n1` belongs -1.62; to `Nc1nc(OCCc2c[nH]c3cc(Cl)ccc23)nc2c1ncn2[C@@H]1O[C@H](CO)[C@@H](O)[C@H]1O`, -0.188. Under `CCNC(=O)[C@H]1O[C@@H](n2cnc3c(Nc4ccc(OCC(=O)Nc5cc(OC)cc(OC)c5)cc4)ncnc32)[C@H](O)[C@@H]1O` stands 0.461; under `OC[C@H]1O[C@@H](n2cnc3c(NCc4ccccc4)ncnc32)[C@H](O)[C@@H]1O`, -1.49; under `CCNc1nc(OCCc2c[nH]c3ccccc23)nc2c1ncn2[C@@H]1O[C@H](CO)[C@@H](O)[C@H]1O`, -1.37. Turning to `CNc1nc(C#CCCCc2ccccc2)nc2c1ncn2[C@@H]1O[C@H](CO)[C@@H](O)[C@H]1O`, the Activity is -1.62. To `Nc1nc(Cl)nc2c1ncn2[C@@H]1O[C@H](CO)[C@@H](O)[C@H]1O` belongs -0.889; to `OC[C@H]1O[C@@H](n2cnc3c(Nc4ccccc4)ncnc32)[C@H](O)[C@@H]1O`, -1.31. Consider `CCNc1nc(C#C[C@H](O)c2ccccc2)nc2c1ncn2[C@@H]1O[C@H](CO)[C@@H](O)[C@H]1O`, for which the Activity is -0.579. Under `CCNC(=O)[C@H]1O[C@@H](n2cnc3c(Nc4ccc(OCC(=O)Nc5ccc(Br)cc5)cc4)ncnc32)[C@H](O)[C@@H]1O` stands 1.17. Regarding `CCNC(=O)[C@H]1O[C@@H](n2cnc3c(NNC(=O)c4cccs4)nc(Cl)nc32)[C@H](O)[C@@H]1O`, the Activity is -0.097. To `Nc1nc(OCCc2c[nH]c3ccc(O)cc23)nc2c1ncn2[C@@H]1O[C@H](CO)[C@@H](O)[C@H]1O` belongs -0.806.
